We go through 5 compounds from ChEMBL document CHEMBL1158118, “Decaspirones F-I, bioactive secondary metabolites from the saprophytic fungus Helicoma viridis” (2006).

The structures appear in SMILES notation. The source made the active and inactive calls. The calls are words filed in the database; no cut-off is given here.

One test deals with Lactococcus lactis. The test can be described thus: Antibacterial activity against Lactococcus lactis PCM 2379 at 100 ug/disk by standard disk assay. The class given is functional. The following applies: read-out: IZ. An outline of the steps:
(§1)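 Test compound loaded onto 6 mm paper disks at 100 µg/disk and laid on the agar surface. Plates incubated at 37 °C for 24 h, then scored for a zone of inhibition.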

For the next test, the system named is Micrococcus luteus. The test can be described thus: Antibacterial activity against Sarcina lutea CMCC B28001 at 100 ug/disk by standard disk assay. In kind it is functional, organism-based. An outline of the steps: as §1
The test system of another test is Geotrichum candidum. The test can be described thus: Antifungal activity against Geotrichum candidum AS2.498 at 100 ug/disk by standard disk assay. In kind it is functional, organism-based. A digest of the protocol: (§2)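 Paper disks (6 mm diameter) carrying 100 µg of test compound placed on the agar surface. Plates kept at 25 °C for 48 h and checked for a zone of inhibition.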

A further test concerns Pseudomonas aeruginosa. The test can be described thus: Antibacterial activity against […] Pseudomonas aeruginosa ATCC 27853 at 100 ug/disk by standard disk assay. In kind it is functional. The following applies: read-out: IZ. A digest of the protocol:
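Disk diffusion on agar; compounds loaded onto 6 mm paper disks at 100 µg/disk and placed on the plate surface. Plates incubated at 37 °C for 24 h, then zone of inhibition recorded in mm. Ciprofloxacin at 100 µg/disk served as reference.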

For the next test, the system named is Aspergillus fumigatus. The test can be described thus: Antifungal activity against Aspergillus fumigatus ATCC 10894 at 100 ug/disk by standard disk assay. In kind it is functional, organism-based. A digest of the protocol:
as §2

A further test has as its system Streptococcus mutans. The test can be described thus: Antibacterial activity against Streptococcus mutans ATCC 25175 at 100 ug/disk by standard disk assay. In kind it is functional, organism-based. An outline of the steps:
as §1

The test system of a further test is Candida albicans. The test can be described thus: Antifungal activity against Candida albicans ATCC 10231 at 100 ug/disk by standard disk assay. The class given is functional, organism-based. A digest of the protocol:
as §2

The next test deals with Enterococcus faecalis. The test can be described thus: Antibacterial activity against Enterococcus faecalis ATCC 19433 at 100 ug/disk by standard disk assay. The class given is functional, organism-based. A digest of the protocol:
as §1

The subject of the next test is Staphylococcus aureus. The test can be described thus: Antibacterial activity against Staphylococcus aureus ATCC 6538 at 100 ug/disk by standard disk assay. The class given is functional, organism-based. A digest of the protocol:
as §1

In the case of `O=C1CC[C@@H](O)[C@@H]2[C@@H]1[C@@H](O)C=CC21Oc2cccc3cccc(c23)O1` [DECASPIRONE G], the results for the zone of inhibition at 100 µg/disc in the test with Lactococcus lactis and in the test with Pseudomonas aeruginosa were 12 mm and 8 mm, respectively. Besides, the result in the test on Micrococcus luteus, in the test on Geotrichum candidum, in the test with Aspergillus fumigatus, in the test on Streptococcus mutans, with Candida albicans and with Enterococcus faecalis was inactive. In addition, the outcome in the test on Staphylococcus aureus was inactive.

As to `O=C1CCC(O)c2c(Oc3cccc4cccc(O)c34)cccc21` (centres undefined) [DECASPIRONE I], the result in the test on Micrococcus luteus, in the test with Geotrichum candidum, in the test with Aspergillus fumigatus, in the test with Streptococcus mutans, in the test on Candida albicans and with Enterococcus faecalis was inactive. In addition, in the test with Staphylococcus aureus, the outcome was inactive. Further, the zone of inhibition at 100 µg/disc in the test with Pseudomonas aeruginosa is 8 mm.

In the case of `O[C@@H]1C=C[C@H](O)[C@@H]2[C@@H]1C1(C=C[C@@H]2O)Oc2cccc3cccc(c23)O1` [DECASPIRONE F], the result with Micrococcus luteus, with Geotrichum candidum, in the test with Aspergillus fumigatus, in the test on Streptococcus mutans, in the test with Candida albicans and with Enterococcus faecalis was inactive. Moreover, the outcome in the test on Staphylococcus aureus was inactive. In addition, in the test on Pseudomonas aeruginosa, the zone of inhibition at 100 µg/disc was 8 mm.

As to `O[C@H]1[C@@H]2[C@H]([C@@H](O)C=CC23Oc2cccc4cccc(c24)O3)[C@@H](O)C[C@@H]1O` [DECASPIRONE H], the result in the test on Micrococcus luteus, in the test with Geotrichum candidum, with Aspergillus fumigatus, in the test with Streptococcus mutans, in the test with Candida albicans and in the test on Enterococcus faecalis was inactive. Further, the result with Staphylococcus aureus was inactive. Also, the zone of inhibition at 100 µg/disc with Pseudomonas aeruginosa is 8 mm.

Consider `O=C(O)c1cn(C2CC2)c2cc(N3CCNCC3)c(F)cc2c1=O` [CIPROFLOXACIN], for which the zone of inhibition at 100 µg/disc in the test with Pseudomonas aeruginosa was determined as 22 mm.
